# ChEMBL document CHEMBL1147809, “Tumor-cell-targeted methionine-enkephalin analogues containing unnatural amino acids: design, synthesis, and in vitro antitumor activity” (2006)
# System: HeLa
# Assay: Antiproliferative activity against human HeLa cell line at 1000 uM relative to control
# Assay type: functional
# Summary of the method: (§1)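 Cells from ATCC grown as monolayers in DMEM with 10% FBS, 2 mM glutamine, penicillin/streptomycin, 37 °C, 5% CO2. Seeded at 2 × 10^4 cells/mL, and after 24 h the medium was replaced with fresh medium containing compound (water/10% DMSO stock, PBS working dilutions 10^-3 to 10^-6 M). Exposure was 72 h, then MTT read-out. Growth % = (A_peptide − A_blank)/(A_control − A_blank) × 100, with inhibition taken relative to untreated cells. Values are means of three experiments run in triplicate.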
row,SMILES,inhibition at 1000 µM [%]
1,CSCC[C@H](NC(=O)[C@H](Cc1ccccc1)NC(=O)CNC(=O)CNC(=O)[C@@H](N)Cc1ccc(O)cc1)C(=O)O,22.3

# System: HBL
# Assay: Antiproliferative activity against human HBL cell line at 10 uM relative to control
# Assay type: functional
# Summary of the method: as §1
row,SMILES,inhibition at 10 µM [%]
1,CSCC[C@H](NC(=O)[C@H](Cc1ccccc1)NC(=O)CNC(=O)CNC(=O)[C@@H](N)Cc1ccc(O)cc1)C(=O)O,1

# System: HBL
# Assay: Antiproliferative activity against human HBL cell line at 100 uM relative to control
# Assay type: functional
# Summary of the method: as §1
row,SMILES,inhibition at 100 µM [%]
1,CSCC[C@H](NC(=O)[C@H](Cc1ccccc1)NC(=O)CNC(=O)CNC(=O)[C@@H](N)Cc1ccc(O)cc1)C(=O)O,4.5

# System: HBL
# Assay: Antiproliferative activity against human HBL cell line at 1000 uM relative to control
# Assay type: functional
# Summary of the method: as §1
row,SMILES,inhibition at 1000 µM [%]
1,CSCC[C@H](NC(=O)[C@H](Cc1ccccc1)NC(=O)CNC(=O)CNC(=O)[C@@H](N)Cc1ccc(O)cc1)C(=O)O,10.8

# System: HT-29
# Assay: Antiproliferative activity against human HT29 cell line at 10 uM relative to control
# Assay type: functional
# Summary of the method: as §1
row,SMILES,inhibition at 10 µM [%]
1,CSCC[C@H](NC(=O)[C@H](Cc1ccccc1)NC(=O)CNC(=O)CNC(=O)[C@@H](N)Cc1ccc(O)cc1)C(=O)O,15.9

# System: HT-29
# Assay: Antiproliferative activity against human HT29 cell line at 100 uM relative to control
# Assay type: functional
# Summary of the method: as §1
row,SMILES,inhibition at 100 µM [%]
1,CSCC[C@H](NC(=O)[C@H](Cc1ccccc1)NC(=O)CNC(=O)CNC(=O)[C@@H](N)Cc1ccc(O)cc1)C(=O)O,16.1

# System: HT-29
# Assay: Antiproliferative activity against human HT29 cell line at 1000 uM relative to control
# Assay type: functional
# Summary of the method: as §1
row,SMILES,inhibition at 1000 µM [%]
1,CSCC[C@H](NC(=O)[C@H](Cc1ccccc1)NC(=O)CNC(=O)CNC(=O)[C@@H](N)Cc1ccc(O)cc1)C(=O)O,19.3

# System: SW-620
# Assay: Antiproliferative activity against human SW620 cell line at 10 uM relative to control
# Assay type: functional
# Summary of the method: as §1
row,SMILES,inhibition at 10 µM [%]
1,CSCC[C@H](NC(=O)[C@H](Cc1ccccc1)NC(=O)CNC(=O)CNC(=O)[C@@H](N)Cc1ccc(O)cc1)C(=O)O,12.7

# System: SW-620
# Assay: Antiproliferative activity against human SW620 cell line at 100 uM relative to control
# Assay type: functional
# Summary of the method: as §1
row,SMILES,inhibition at 100 µM [%]
1,CSCC[C@H](NC(=O)[C@H](Cc1ccccc1)NC(=O)CNC(=O)CNC(=O)[C@@H](N)Cc1ccc(O)cc1)C(=O)O,15.3

# System: SW-620
# Assay: Antiproliferative activity against human SW620 cell line at 1000 uM relative to control
# Assay type: functional
# Summary of the method: as §1
row,SMILES,inhibition at 1000 µM [%]
1,CSCC[C@H](NC(=O)[C@H](Cc1ccccc1)NC(=O)CNC(=O)CNC(=O)[C@@H](N)Cc1ccc(O)cc1)C(=O)O,19.1

# System: Caco-2
# Assay: Antiproliferative activity against human Caco-2 cell line at 10 uM relative to control
# Assay type: functional
# Summary of the method: as §1
row,SMILES,inhibition at 10 µM [%]
1,CSCC[C@H](NC(=O)[C@H](Cc1ccccc1)NC(=O)CNC(=O)CNC(=O)[C@@H](N)Cc1ccc(O)cc1)C(=O)O,6.4

# System: Caco-2
# Assay: Antiproliferative activity against human Caco-2 cell line at 100 uM relative to control
# Assay type: functional
# Summary of the method: as §1
row,SMILES,inhibition at 100 µM [%]
1,CSCC[C@H](NC(=O)[C@H](Cc1ccccc1)NC(=O)CNC(=O)CNC(=O)[C@@H](N)Cc1ccc(O)cc1)C(=O)O,8.4

# System: Caco-2
# Assay: Antiproliferative activity against human Caco-2 cell line at 1000 uM relative to control
# Assay type: functional
# Summary of the method: as §1
row,SMILES,inhibition at 1000 µM [%]
1,CSCC[C@H](NC(=O)[C@H](Cc1ccccc1)NC(=O)CNC(=O)CNC(=O)[C@@H](N)Cc1ccc(O)cc1)C(=O)O,3.2

# System: MCF7
# Assay: Antiproliferative activity against human MCF7 cell line at 10 uM relative to control
# Assay type: functional
# Summary of the method: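 MTT assay on monolayer cells grown in DMEM with 10% FBS, 2 mM glutamine, penicillin and streptomycin, at 37 °C in 5% CO2. Cells were plated at 2 × 10^4 cells/mL on day 0. After 24 h the medium was replaced with fresh medium containing compound (working dilutions in PBS from 10% DMSO/water stock), then incubated 72 h. Percent growth inhibition was calculated against untreated cells after blank subtraction. Values are means of three experiments run in triplicate.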
row,SMILES,inhibition at 10 µM [%]
1,CSCC[C@H](NC(=O)[C@H](Cc1ccccc1)NC(=O)CNC(=O)CNC(=O)[C@@H](N)Cc1ccc(O)cc1)C(=O)O,4.1

# System: MCF7
# Assay: Antiproliferative activity against human MCF7 cell line at 100 uM relative to control
# Assay type: functional
# Summary of the method: as §1
row,SMILES,inhibition at 100 µM [%]
1,CSCC[C@H](NC(=O)[C@H](Cc1ccccc1)NC(=O)CNC(=O)CNC(=O)[C@@H](N)Cc1ccc(O)cc1)C(=O)O,7.6

# System: MCF7
# Assay: Antiproliferative activity against human MCF7 cell line at 1000 uM relative to control
# Assay type: functional
# Summary of the method: as §1
row,SMILES,inhibition at 1000 µM [%]
1,CSCC[C@H](NC(=O)[C@H](Cc1ccccc1)NC(=O)CNC(=O)CNC(=O)[C@@H](N)Cc1ccc(O)cc1)C(=O)O,15.4

# System: HEp-2
# Assay: Antiproliferative activity against human HEp2 cell line at 10 uM relative to control
# Assay type: functional
# Summary of the method: as §1
row,SMILES,inhibition at 10 µM [%]
1,CSCC[C@H](NC(=O)[C@H](Cc1ccccc1)NC(=O)CNC(=O)CNC(=O)[C@@H](N)Cc1ccc(O)cc1)C(=O)O,4.5

# System: HEp-2
# Assay: Antiproliferative activity against human HEp2 cell line at 100 uM relative to control
# Assay type: functional
# Summary of the method: as §1
row,SMILES,inhibition at 100 µM [%]
1,CSCC[C@H](NC(=O)[C@H](Cc1ccccc1)NC(=O)CNC(=O)CNC(=O)[C@@H](N)Cc1ccc(O)cc1)C(=O)O,2.4

# System: HEp-2
# Assay: Antiproliferative activity against human HEp2 cell line at 1000 uM relative to control
# Assay type: functional
# Summary of the method: as §1
row,SMILES,inhibition at 1000 µM [%]
1,CSCC[C@H](NC(=O)[C@H](Cc1ccccc1)NC(=O)CNC(=O)CNC(=O)[C@@H](N)Cc1ccc(O)cc1)C(=O)O,3.3

# System: HeLa
# Assay: Antiproliferative activity against human HeLa cell line at 10 uM relative to control
# Assay type: functional
# Summary of the method: as §1
row,SMILES,inhibition at 10 µM [%]
1,CSCC[C@H](NC(=O)[C@H](Cc1ccccc1)NC(=O)CNC(=O)CNC(=O)[C@@H](N)Cc1ccc(O)cc1)C(=O)O,11.4

# System: HeLa
# Assay: Antiproliferative activity against human HeLa cell line at 100 uM relative to control
# Assay type: functional
# Summary of the method: as §1
row,SMILES,inhibition at 100 µM [%]
1,CSCC[C@H](NC(=O)[C@H](Cc1ccccc1)NC(=O)CNC(=O)CNC(=O)[C@@H](N)Cc1ccc(O)cc1)C(=O)O,12

# System: SW-620
# Assay: Antiproliferative activity against human SW620 cell line at 1 uM relative to control
# Assay type: functional
# Summary of the method: as §1
row,SMILES,inhibition at 1 µM [%]
1,CSCC[C@H](NC(=O)[C@H](Cc1ccccc1)NC(=O)CNC(=O)CNC(=O)[C@@H](N)Cc1ccc(O)cc1)C(=O)O,18.9

# System: Caco-2
# Assay: Antiproliferative activity against human Caco-2 cell line at 1 uM relative to control
# Assay type: functional
# Summary of the method: as §1
row,SMILES,inhibition at 1 µM [%]
1,CSCC[C@H](NC(=O)[C@H](Cc1ccccc1)NC(=O)CNC(=O)CNC(=O)[C@@H](N)Cc1ccc(O)cc1)C(=O)O,4.2

# System: MCF7
# Assay: Antiproliferative activity against human MCF7 cell line at 1 uM relative to control
# Assay type: functional
# Summary of the method: as §1
row,SMILES,inhibition at 1 µM [%]
1,CSCC[C@H](NC(=O)[C@H](Cc1ccccc1)NC(=O)CNC(=O)CNC(=O)[C@@H](N)Cc1ccc(O)cc1)C(=O)O,3.6

# System: HEp-2
# Assay: Antiproliferative activity against human HEp2 cell line at 1 uM relative to control
# Assay type: functional
# Summary of the method: as §1
row,SMILES,inhibition at 1 µM [%]
1,CSCC[C@H](NC(=O)[C@H](Cc1ccccc1)NC(=O)CNC(=O)CNC(=O)[C@@H](N)Cc1ccc(O)cc1)C(=O)O,5.2

# System: HeLa
# Assay: Antiproliferative activity against human HeLa cell line at 1 uM relative to control
# Assay type: functional
# Summary of the method: as §1
row,SMILES,inhibition at 1 µM [%]
1,CSCC[C@H](NC(=O)[C@H](Cc1ccccc1)NC(=O)CNC(=O)CNC(=O)[C@@H](N)Cc1ccc(O)cc1)C(=O)O,2.3

# System: HBL
# Assay: Antiproliferative activity against human HBL cell line at 1 uM relative to control
# Assay type: functional
# Summary of the method: as §1
row,SMILES,inhibition at 1 µM [%]
1,CSCC[C@H](NC(=O)[C@H](Cc1ccccc1)NC(=O)CNC(=O)CNC(=O)[C@@H](N)Cc1ccc(O)cc1)C(=O)O,0.4

# System: HT-29
# Assay: Antiproliferative activity against human HT29 cell line at 1 uM relative to control
# Assay type: functional
# Summary of the method: as §1
row,SMILES,inhibition at 1 µM [%]
1,CSCC[C@H](NC(=O)[C@H](Cc1ccccc1)NC(=O)CNC(=O)CNC(=O)[C@@H](N)Cc1ccc(O)cc1)C(=O)O,14
